Measured values reported in ChEMBL document CHEMBL1148425, “New fatty acid oxidation inhibitors with increased potency lacking adverse metabolic and electrophysiological properties” (Bioorg Med Chem Lett, 2004).

Tests used:
[1] = Metabolic stability (% remaining at 30 mins) in human S9.; type: ADME; settings: human S9 fraction
Method in brief: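 Incubated 30 min with human liver S9 (2 mg/mL protein, NADH added), n=2. Reported as % parent remaining.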

[2] = molecular target: T1, Peroxisomal acyl-coenzyme A oxidase 1 (Rattus norvegicus) (UniProt P07872); assay: Inhibition of rat heart mitochondrial Palmitoyl-CoA oxidation at 30 uM
T1 sequence (whole entry): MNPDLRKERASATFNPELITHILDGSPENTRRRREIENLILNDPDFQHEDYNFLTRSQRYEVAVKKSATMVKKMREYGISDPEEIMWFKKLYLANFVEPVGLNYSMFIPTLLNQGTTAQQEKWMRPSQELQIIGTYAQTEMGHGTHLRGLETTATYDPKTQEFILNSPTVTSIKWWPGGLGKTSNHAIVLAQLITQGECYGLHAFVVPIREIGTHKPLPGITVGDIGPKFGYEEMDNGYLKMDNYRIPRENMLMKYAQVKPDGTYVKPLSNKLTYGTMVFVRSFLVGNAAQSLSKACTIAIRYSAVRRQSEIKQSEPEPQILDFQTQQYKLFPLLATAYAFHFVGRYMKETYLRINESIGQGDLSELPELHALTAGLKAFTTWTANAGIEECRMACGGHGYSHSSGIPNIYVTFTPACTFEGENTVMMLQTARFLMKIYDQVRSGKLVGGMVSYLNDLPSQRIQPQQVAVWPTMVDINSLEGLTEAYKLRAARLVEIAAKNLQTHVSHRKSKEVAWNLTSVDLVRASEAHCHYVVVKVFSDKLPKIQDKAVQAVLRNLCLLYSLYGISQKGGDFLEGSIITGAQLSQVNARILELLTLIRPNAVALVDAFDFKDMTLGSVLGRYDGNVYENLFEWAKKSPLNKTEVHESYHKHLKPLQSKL
Method in brief: (§1)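 Rat heart mitochondrial preparations incubated with 1-[¹⁴C]-palmitoylCoA as the long-chain fatty acid oxidation substrate. Oxidation inhibition was reported as % inhibition at the listed test concentration, averaged from two or three measurements.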

[3] = molecular target: T2, Cytochrome P450 3A4 (Homo sapiens, UniProt P08684); assay: Inhibition of human cytochrome P450 3A4
[4] = Half life in rat after 2 mg/kg peroral administration; type: ADME, organism-based; design: dose 2 mg/kg, route oral; settings: in vivo, po
[5] = species: Cavia porcellus; assay: Electrophysiological effect on isolated guinea pig heart as change in H-V interval at 3 uM; type: functional
[6] = species: Cavia porcellus; assay: Electrophysiological effect on isolated guinea pig heart as change in S-H interval at 3 uM; type: functional
[7] = Half life in rat after 1 mg/kg i.v. administration; type: ADME, organism-based; design: dose 1 mg/kg, route intravenous; settings: in vivo, iv
[8] = species: Cavia porcellus; assay: Electrophysiological effect on isolated guinea pig heart as change in S-H interval at 10 uM; type: functional
[9] = species: Cavia porcellus; assay: Electrophysiological effect on isolated guinea pig heart as change in coronary perfusion pressure at 3 uM; type: functional
[10] = Oral bioavailability in rat (dose 2 mg/kg); type: ADME, organism-based; settings: in vivo
[11] = Maximum concentration in rat after 2 mg/kg peroral administration; type: ADME, organism-based; design: dose 2 mg/kg, route oral; settings: in vivo, po
[12] = species: Cavia porcellus; assay: Electrophysiological effect on isolated guinea pig heart as change in coronary perfusion pressure at 10 uM; type: functional
[13] = molecular target: T3, Cytochrome P450 1A2 (Homo sapiens, UniProt P05177); assay: Inhibition of human cytochrome P450 1A2
T3 sequence (P05177 whole entry): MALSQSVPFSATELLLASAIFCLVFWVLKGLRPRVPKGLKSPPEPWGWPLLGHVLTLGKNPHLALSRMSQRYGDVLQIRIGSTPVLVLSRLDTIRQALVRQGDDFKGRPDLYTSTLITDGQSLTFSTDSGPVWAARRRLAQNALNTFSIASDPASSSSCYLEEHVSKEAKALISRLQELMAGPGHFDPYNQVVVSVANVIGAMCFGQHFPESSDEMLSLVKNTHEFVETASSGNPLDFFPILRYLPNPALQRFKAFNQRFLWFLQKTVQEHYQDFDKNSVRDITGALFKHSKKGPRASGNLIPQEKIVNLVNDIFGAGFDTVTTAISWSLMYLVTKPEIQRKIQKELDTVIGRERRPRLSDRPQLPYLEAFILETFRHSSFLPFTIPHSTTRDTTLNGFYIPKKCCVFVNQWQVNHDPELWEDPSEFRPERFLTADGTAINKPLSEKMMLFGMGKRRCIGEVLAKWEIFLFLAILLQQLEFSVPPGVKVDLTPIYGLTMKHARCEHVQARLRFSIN

[14] = Volume of distribution of compound in rat after 1 mg/kg i.v. administration; type: ADME, organism-based; design: dose 1 mg/kg, route intravenous; settings: in vivo, iv, read-out: Vdss
[15] = Time to reach maximum concentration in rat after 2 mg/kg peroral administration; 4-6; type: ADME, organism-based; design: dose 2 mg/kg, route oral; settings: in vivo, po
[16] = Total concentration in rat after 2 mg/kg peroral administration in 24 hours; type: ADME, organism-based; design: dose 2 mg/kg, route oral; settings: in vivo, po
[17] = molecular target: Cytochrome P450 2C9 (Homo sapiens, UniProt P11712); assay: Inhibition of cytochrome P450 2C9 (human)
[18] = species: Cavia porcellus; assay: Electrophysiological effect on isolated guinea pig heart as change in H-V interval at 10 uM; type: functional
[19] = Clearance of compound in rat after 1 mg/kg i.v. administration; type: ADME, organism-based; design: dose 1 mg/kg, route intravenous; settings: plasma, iv, read-out: Clp
[20] = Total concentration in rat after 1 mg/kg i.v. administration in 24 hours; type: ADME, organism-based; design: dose 1 mg/kg, route intravenous; settings: in vivo, iv
[21] = molecular target: T2, Cytochrome P450 3A4; assay: Inhibition of cytochrome P450 3A4 (human)
[22] = molecular target: T1, Peroxisomal acyl-coenzyme A oxidase 1 (Rattus norvegicus); assay: Inhibition of rat heart mitochondrial Palmitoyl-CoA oxidation at 100 uM; method in brief: as §1

Cytochrome P450 2C9, sequence (P11712 whole entry): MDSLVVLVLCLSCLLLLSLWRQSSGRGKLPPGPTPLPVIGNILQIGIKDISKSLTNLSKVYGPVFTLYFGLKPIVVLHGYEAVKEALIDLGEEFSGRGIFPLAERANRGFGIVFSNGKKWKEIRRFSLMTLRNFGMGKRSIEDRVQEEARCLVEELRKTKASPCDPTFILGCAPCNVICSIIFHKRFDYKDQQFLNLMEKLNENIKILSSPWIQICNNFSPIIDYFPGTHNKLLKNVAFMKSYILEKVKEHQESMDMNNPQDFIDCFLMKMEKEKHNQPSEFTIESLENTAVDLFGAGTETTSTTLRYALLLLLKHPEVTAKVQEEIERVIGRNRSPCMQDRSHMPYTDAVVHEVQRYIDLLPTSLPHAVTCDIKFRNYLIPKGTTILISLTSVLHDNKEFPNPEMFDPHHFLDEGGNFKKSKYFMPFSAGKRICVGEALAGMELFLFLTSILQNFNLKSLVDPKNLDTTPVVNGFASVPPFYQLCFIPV
T2 sequence (P08684 whole entry): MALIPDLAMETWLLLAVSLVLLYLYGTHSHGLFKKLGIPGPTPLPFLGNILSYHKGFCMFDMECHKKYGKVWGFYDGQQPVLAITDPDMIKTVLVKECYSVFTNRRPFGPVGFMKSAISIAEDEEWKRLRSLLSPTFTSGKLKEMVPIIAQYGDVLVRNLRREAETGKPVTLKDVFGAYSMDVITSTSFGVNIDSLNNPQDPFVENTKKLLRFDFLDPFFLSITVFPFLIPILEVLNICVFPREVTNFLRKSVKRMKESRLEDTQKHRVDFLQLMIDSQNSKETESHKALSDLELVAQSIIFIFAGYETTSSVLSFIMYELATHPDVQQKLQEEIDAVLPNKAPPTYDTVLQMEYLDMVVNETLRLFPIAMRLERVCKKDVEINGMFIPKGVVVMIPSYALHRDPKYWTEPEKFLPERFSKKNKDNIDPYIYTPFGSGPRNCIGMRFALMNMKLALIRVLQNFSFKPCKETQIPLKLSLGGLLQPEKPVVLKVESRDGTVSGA

Cc1nc2cc(OC[C@H](O)CN3CCN(CC(=O)Nc4ccc(C(F)(F)F)cc4)CC3)ccc2s1
remaining at 0.5 h [1]: 28%

Cc1nc2cc(OC[C@H](O)CN3CCN(CC(=O)N[C@@H](C)c4ccccc4)CC3)ccc2s1
remaining at 0.5 h [1]: 23%

Cc1nc2cc(OC[C@H](O)CN3CCN(CC(=O)Nc4ccc5c(c4)CCC5)CC3)ccc2s1
remaining at 0.5 h [1]: 15%

Cc1nc2cc(OC[C@H](O)CN3CCN(CC(=O)Nc4ccc(Cl)c(C(F)(F)F)c4)CC3)ccc2s1
remaining at 0.5 h [1]: 25%

Cc1nc2cc(OC[C@H](O)CN3CCN(CC(=O)Nc4cccc5cccnc45)CC3)ccc2s1
remaining at 0.5 h [1]: 12%

Cc1nc2cc(OC[C@H](O)CN3CCN(CC(=O)NCc4ccc(Cl)cc4)CC3)ccc2s1
remaining at 0.5 h [1]: 16%

Cc1nc2cc(OC[C@H](O)CN3CCN(CC(=O)NCCc4ccccc4)CC3)ccc2s1
remaining at 0.5 h [1]: 27%

Cc1nc2cc(OC[C@H](O)CN3CCN(CC(=O)N[C@@H]4CCc5ccccc54)CC3)ccc2s1
inhibition [2]: 50%

Cc1nc2cc(OC[C@H](O)CN3CCN(CC(=O)N[C@H](C)c4cccc5ccccc45)CC3)ccc2s1
inhibition [2]: 24%

Cc1nc2cc(OC[C@H](O)CN3CCN(CC(=O)Nc4ccc(Cl)c(Cl)c4)CC3)ccc2s1
remaining at 0.5 h [1]: 29%

Cc1nc2cc(OC[C@H](O)CN3CCN(CC(=O)N[C@@H](C)c4ccc5ccccc5c4)CC3)ccc2s1
remaining at 0.5 h [1]: 14%

CCn1c2ccccc2c2cc(NC(=O)CN3CCN(C[C@@H](O)COc4ccc5sc(C)nc5c4)CC3)ccc21
IC50 [3]: 39 µM
half-life [4]: 2.6 h
Delta H-V [5]: 0 ms
Delta S-H [6]: 0 ms
half-life [7]: 3 h
remaining at 0.5 h [1]: 62%
Delta S-H [8]: 1 ms
Delta CPP [9]: 0.7 mmHg
bioavailability [10]: 17.5%
Cmax [11]: 26.3 ng/mL
Delta CPP [12]: -0.4 mmHg
IC50 [13]: > 100 µM
Vd [14]: 3.4 L/kg
Tmax [15]: 6 h
AUC at 24 h [16]: 230 ng·h/mL
IC50 [17]: > 100 µM
Delta H-V [18]: 0 ms
clearance [19]: 13.5 mL/min/kg
AUC at 24 h [20]: 1320 ng·h/mL

Cc1nc2cc(OC[C@H](O)CN3CCN(CC(=O)Nc4cccc5nsnc45)CC3)ccc2s1
remaining at 0.5 h [1]: 11%

Cc1nc2cc(OC[C@H](O)CN3CCN(CC(=O)Nc4ccccc4-c4ccccc4)CC3)ccc2s1
inhibition [2]: 39%

Cc1cc(NC(=O)CN2CCN(C[C@@H](O)COc3ccc4sc(C)nc4c3)CC2)c2ccccc2n1
inhibition [2]: 40%

Cc1nc2cc(OC[C@H](O)CN3CCN(CC(=O)N[C@H](C)c4ccc(F)cc4)CC3)ccc2s1
inhibition [2]: 40%

Cc1nc2cc(OC[C@H](O)CN3CCN(CC(=O)Nc4ccccc4)CC3)ccc2s1
remaining at 0.5 h [1]: 47%

Cc1nc2cc(OC[C@H](O)CN3CCN(CC(=O)NC4CCCCC4)CC3)ccc2s1
remaining at 0.5 h [1]: 37%

Cc1nc2cc(OC[C@H](O)CN3CCN(CC(=O)N[C@H](C)c4ccc5ccccc5c4)CC3)ccc2s1
remaining at 0.5 h [1]: 45%

Cc1nc2cc(OC[C@H](O)CN3CCN(CC(=O)N[C@H](C)c4ccccc4)CC3)ccc2s1
inhibition [2]: 23%

Cc1nc2cc(OC[C@H](O)CN3CCN(CC(=O)N[C@H]4CCc5ccccc54)CC3)ccc2s1
remaining at 0.5 h [1]: 1%

Cc1nc2cc(OC[C@H](O)CN3CCN(CC(=O)Nc4ccc(-c5ccccc5)cc4)CC3)ccc2s1
Delta H-V [5]: 0.5 ms
Delta S-H [6]: 5 ms
remaining at 0.5 h [1]: 63%
Delta CPP [9]: -6.6 mmHg
IC50 [13]: 31 µM
IC50 [21]: 7.9 µM
IC50 [17]: 30 µM

Cc1nc2cc(OC[C@H](O)CN3CCN(CC(=O)Nc4cccc5ncccc45)CC3)ccc2s1
remaining at 0.5 h [1]: 2%

Cc1nc2cc(OC[C@H](O)CN3CCN(CC(=O)Nc4ccc(Oc5ccccc5)cc4)CC3)ccc2s1
remaining at 0.5 h [1]: 18%

Cc1nc2cc(OC[C@H](O)CN3CCN(CC(=O)Nn4nnc5ccccc54)CC3)ccc2s1
inhibition [2]: 16%

Cc1nc2cc(OC[C@H](O)CN3CCN(CC(=O)Nc4cc(Cl)c(Cl)c(Cl)c4)CC3)ccc2s1
remaining at 0.5 h [1]: 34%

Cc1nc2cc(OC[C@H](O)CN3CCN(CC(=O)NC4Cc5ccccc5C4)CC3)ccc2s1
remaining at 0.5 h [1]: 2%

Cc1nc2cc(OC[C@H](O)CN3CCN(CC(=O)Nc4cccc5[nH]ccc45)CC3)ccc2s1
remaining at 0.5 h [1]: 35%

Cc1nc2cc(OC[C@H](O)CN3CCN(CC(=O)N[C@@H](C)c4cccc5ccccc45)CC3)ccc2s1
remaining at 0.5 h [1]: 10%

Cc1nc2cc(OC[C@H](O)CN3CCN(CC(=O)N[C@@H](C)c4ccc(F)cc4)CC3)ccc2s1
remaining at 0.5 h [1]: 10%

Cc1nc2cc(OC[C@H](O)CN3CCN(CC(=O)NCC4CCCCC4)CC3)ccc2s1
remaining at 0.5 h [1]: 29%

Cc1nc2cc(OC[C@H](O)CN3CCN(CC(=O)Nc4cccc(-c5ccccc5)c4)CC3)ccc2s1
Delta H-V [5]: 0 ms
Delta S-H [6]: 3 ms
remaining at 0.5 h [1]: 58%
Delta CPP [9]: -4.3 mmHg
IC50 [13]: 6 µM
IC50 [21]: 37 µM
IC50 [17]: 24 µM

Cc1nc2cc(OC[C@H](O)CN3CCN(CC(=O)Nc4ccc(Oc5ccc(Cl)cc5)cc4)CC3)ccc2s1
remaining at 0.5 h [1]: 64%

Cc1nc2cc(OC[C@H](O)CN3CCN(CC(=O)Nc4cccc5ccccc45)CC3)ccc2s1
remaining at 0.5 h [1]: 50%

COc1ccc(NC(=O)CN2CCN(C[C@@H](O)COc3ccc4sc(C)nc4c3)CC2)cc1
remaining at 0.5 h [1]: 41%

Cc1ccc(NC(=O)CN2CCN(C[C@@H](O)COc3ccc4sc(C)nc4c3)CC2)cc1
remaining at 0.5 h [1]: 51%

Cc1nc2cc(OC[C@H](O)CN3CCN(CC(=O)N[C@H]4CCCc5ccccc54)CC3)ccc2s1
remaining at 0.5 h [1]: 2%

Cc1nc2cc(OC[C@H](O)CN3CCN(CC(=O)Nc4cccc(Oc5ccccc5)c4)CC3)ccc2s1
remaining at 0.5 h [1]: 15%

Cc1nc2cc(OC[C@H](O)CN3CCN(CC(=O)Nc4ccc(C#N)cc4)CC3)ccc2s1
inhibition [2]: 42%

Cc1nc2cc(OC[C@H](O)CN3CCN(CC(=O)Nc4ccc(C(N)=O)cc4)CC3)ccc2s1
inhibition [22]: 35%

Cc1nc2cc(OC[C@H](O)CN3CCN(CC(=O)Nc4ccc5c(c4)CCCC5)CC3)ccc2s1
remaining at 0.5 h [1]: 2%

Cc1nc2cc(OC[C@H](O)CN3CCN(CC(=O)Nc4ccccc4Oc4ccccc4)CC3)ccc2s1
inhibition [2]: 34%
